Assay results taken from ChEMBL document CHEMBL4373647, “Design, synthesis, and antimicrobial evaluation of 1,4-dihydroindeno[1,2-c]pyrazole tethered carbohydrazide hybrids: exploring their in silico ADMET, ergosterol inhibition and ROS inducing potential” (Medchemcomm, 2019).
≈ marks a conversion by molar mass, not a printed value. Calls of active or inactive are those of the source. The rule behind the calls is not given here.

Assays:
[1] = test system: Candida parapsilosis; assay: Ratio of MFC to MIC against Candida parapsilosis MTCC 1744; format: functional
Procedure, shortened: (§1)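 MIC by agar well diffusion: Candida lawns on Mueller-Hinton agar, wells loaded with compound in 10% DMSO (125–0.97 µg/mL), 24 h at 37 °C, lowest concentration giving an inhibition zone. MFC: compound in Mueller-Hinton broth (125–0.97 µg/mL) with yeast, 24 h at 37 °C, 10 µL plated on agar, lowest killing concentration after 24 h. Ratio is MFC/MIC.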

[2] = test system: Candida albicans; assay: Antifungal activity against Candida albicans MTCC 4748 assessed as inhibition of fungal growth incubated for 24 hrs by agar well diffusion method; format: functional; details: MTCC 4748, 24 h
Procedure, shortened: (§2)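 Candida strains from MTCC, pre-cultured and spread on Mueller Hinton agar. Wells received compound dissolved in 10% DMSO, 125–0.97 µg/mL; miconazole standard over the same range, DMSO negative control. After 24 h at 37 °C, MIC was read as the lowest concentration giving an inhibition zone. Duplicate experiments, means given.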

[3] = test system: MRC5; assay: Cytotoxicity against human MRC5 cells incubated for 48 hrs by MTT assay; format: cell-based; details: MRC5, 48 h
Procedure, shortened: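 Normal human lung MRC5 cells grown 24 h in 96-well plates, then exposed to a range of compound concentrations for 48 h. MTT (250 µg/mL) added for 2 h, medium replaced by DMSO, absorbance read at 570 nm. Miconazole positive control, DMSO negative control. Triplicates, mean ± S.D.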

[4] = test system: Candida albicans; assay: Fungicidal activity against Candida albicans MTCC 4748 assessed as fungal killing incubated for 24 hrs; format: functional; details: MTCC 4748, 24 h
Procedure, shortened: (§3)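 Compound at 125–0.97 µg/mL in Mueller Hinton broth in microcentrifuge tubes, each Candida strain added, held 24 h at 37 °C. 10 µL of the treated suspension plated on Mueller Hinton agar and incubated a further 24 h at 37 °C. MFC is the lowest concentration that kills the strain. Duplicates, means reported.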

[5] = target: Lanosterol 14-alpha demethylase (Candida albicans (strain SC5314 / ATCC MYA-2876) (Yeast), UniProt P10613); assay: Inhibition of CYP51 in Candida albicans MTCC 3017 assessed as reduction in ergosterol level incubated for 20 hrs by UV-visible spectrophotometry analysis
Chain of Lanosterol 14-alpha demethylase (P10613 whole entry): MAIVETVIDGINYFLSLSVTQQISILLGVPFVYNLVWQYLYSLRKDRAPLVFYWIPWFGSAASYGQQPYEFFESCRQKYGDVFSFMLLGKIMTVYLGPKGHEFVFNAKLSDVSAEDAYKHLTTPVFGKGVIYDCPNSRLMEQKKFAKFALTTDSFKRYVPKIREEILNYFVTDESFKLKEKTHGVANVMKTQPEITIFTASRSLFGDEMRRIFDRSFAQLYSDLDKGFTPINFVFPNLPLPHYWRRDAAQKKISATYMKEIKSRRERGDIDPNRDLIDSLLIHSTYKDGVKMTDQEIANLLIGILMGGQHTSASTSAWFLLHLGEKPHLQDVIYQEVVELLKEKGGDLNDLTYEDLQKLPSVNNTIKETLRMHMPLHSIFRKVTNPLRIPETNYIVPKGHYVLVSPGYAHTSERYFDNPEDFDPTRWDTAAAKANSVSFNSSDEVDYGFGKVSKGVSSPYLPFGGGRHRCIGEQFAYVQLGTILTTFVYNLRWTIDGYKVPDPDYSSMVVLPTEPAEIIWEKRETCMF
Procedure, shortened: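 Modified Breivik–Owades sterol method: Mueller Hinton broth with compound at 0, 2, 4, 8, 16 µg/mL, inoculated with single Candida colonies, shaken at 200 rpm for 20 h at 30 °C. Pellets washed and weighed, saponified in 25% alcoholic KOH for 70 min at 90 °C, sterols extracted into n-heptane, diluted 1:5 in ethanol and scanned at 230–310 nm. Triplicates.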

[6] = test system: Candida albicans; assay: Fungicidal activity against Candida albicans MTCC 7315 assessed as fungal killing incubated for 24 hrs; format: functional; details: MTCC 7315, 24 h; procedure, shortened: as §3
[7] = test system: Candida albicans; assay: Ratio of MFC to MIC against Candida albicans MTCC 4748; format: functional; procedure, shortened: as §1
[8] = test system: Candida albicans; assay: Ratio of MFC to MIC against Candida albicans MTCC 3018; format: functional; procedure, shortened: as §1
[9] = test system: Pichia sporocuriosa; assay: Ratio of MFC to MIC against Issatchenkia hanoiensis MTCC 4755; format: functional; procedure, shortened: as §1
[10] = test system: Candida albicans; assay: Fungicidal activity against Candida albicans MTCC 3018 assessed as fungal killing incubated for 24 hrs; format: functional; details: MTCC 3018, 24 h; procedure, shortened: as §3
[11] = test system: Candida parapsilosis; assay: Antifungal activity against Candida parapsilosis MTCC 1744 assessed as inhibition of fungal growth incubated for 24 hrs by agar well diffusion method; format: functional; details: Lodderomyces parapsilosis, MTCC 1744, 24 h; procedure, shortened: as §2
[12] = test system: Nakaseomyces glabratus; assay: Ratio of MFC to MIC against Candida glabrata MTCC 3019; format: functional; procedure, shortened: as §1
[13] = test system: Candida albicans; assay: Ratio of MFC to MIC against Candida albicans MTCC 183; format: functional
[14] = test system: Staphylococcus aureus; assay: Antibacterial activity against Staphylococcus aureus MTCC 96 assessed as inhibition of bacterial growth incubated for 24 hrs by agar well diffusion method; format: functional
Procedure, shortened: (§4)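 Strains from MTCC; inoculum at 0.5 McFarland spread on Mueller-Hinton agar; 6 mm wells loaded with compound over 125–0.97 µg/mL; ciprofloxacin positive control (same range), DMSO negative control. Plates held 24 h at 37 °C; MIC taken as lowest concentration giving a clear inhibition zone. Triplicate runs, mean MIC reported.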

[15] = test system: Escherichia coli; assay: Antibacterial activity against Escherichia coli MTCC 739 assessed as inhibition of bacterial growth incubated for 24 hrs by agar well diffusion method; format: functional; procedure, shortened: as §4
[16] = test system: Candida albicans; assay: Ratio of MFC to MIC against Candida albicans MTCC 1637; format: functional
[17] = test system: Candida albicans; assay: Ratio of MFC to MIC against Candida albicans MTCC 7315; format: functional; procedure, shortened: as §1
[18] = test system: Nakaseomyces glabratus; assay: Antifungal activity against Candida glabrata MTCC 3019 assessed as inhibition of fungal growth incubated for 24 hrs by agar well diffusion method; format: functional; details: MTCC 3019, 24 h; procedure, shortened: as §2
[19] = test system: Candida albicans; assay: Antifungal activity against Candida albicans MTCC 3017 assessed as inhibition of fungal growth incubated for 24 hrs by agar well diffusion method; format: functional; details: MTCC 3017, 24 h; procedure, shortened: as §2
[20] = test system: Candida albicans; assay: Ratio of MFC to MIC against Candida albicans MTCC 227; format: functional; procedure, shortened: as §1
[21] = test system: Raoultella planticola; assay: Antibacterial activity against Klebsiella planticola MTCC 530 assessed as inhibition of bacterial growth incubated for 24 hrs by agar well diffusion method; format: functional; procedure, shortened: as §4
[22] = test system: Candida albicans; assay: Fungicidal activity against Candida albicans MTCC 227 assessed as fungal killing incubated for 24 hrs; format: functional; details: MTCC 227, 24 h; procedure, shortened: as §3
[23] = test system: Candida albicans; assay: Fungicidal activity against Candida albicans MTCC 1637 assessed as fungal killing incubated for 24 hrs; format: functional; details: MTCC 1637, 24 h; procedure, shortened: as §3
[24] = test system: Nakaseomyces glabratus; assay: Fungicidal activity against Candida glabrata MTCC 3019 assessed as fungal killing incubated for 24 hrs; format: functional; details: MTCC 3019, 24 h; procedure, shortened: as §3
[25] = test system: Candida albicans; assay: Antifungal activity against Candida albicans MTCC 183 assessed as inhibition of fungal growth incubated for 24 hrs by agar well diffusion method; format: functional; details: MTCC 183, 24 h; procedure, shortened: as §2
[26] = test system: Pichia kudriavzevii; assay: Fungicidal activity against Candida krusei MTCC 3020 assessed as fungal killing incubated for 24 hrs; format: functional; details: MTCC 3020, 24 h; procedure, shortened: as §3
[27] = test system: Pichia sporocuriosa; assay: Fungicidal activity against Issatchenkia hanoiensis MTCC 4755 assessed as fungal killing incubated for 24 hrs; format: functional; details: MTCC 4755, 24 h; procedure, shortened: as §3
[28] = test system: Candida albicans; assay: Antifungal activity against Candida albicans MTCC 227 assessed as inhibition of fungal growth incubated for 24 hrs by agar well diffusion method; format: functional; details: MTCC 227, 24 h; procedure, shortened: as §2
[29] = test system: Candida parapsilosis; assay: Fungicidal activity against Candida parapsilosis MTCC 1744 assessed as fungal killing incubated for 24 hrs; format: functional; details: Lodderomyces parapsilosis, MTCC 1744, 24 h; procedure, shortened: as §3
[30] = test system: Candida albicans; assay: Fungicidal activity against Candida albicans MTCC 183 assessed as fungal killing incubated for 24 hrs; format: functional; details: MTCC 183, 24 h; procedure, shortened: as §3
[31] = test system: Candida albicans; assay: Antifungal activity against Candida albicans MTCC 3018 assessed as inhibition of fungal growth incubated for 24 hrs by agar well diffusion method; format: functional; details: MTCC 3018, 24 h; procedure, shortened: as §2
[32] = test system: Pichia kudriavzevii; assay: Ratio of MFC to MIC against Candida krusei MTCC 3020; format: functional; procedure, shortened: as §1
[33] = test system: Staphylococcus aureus; assay: Antibacterial activity against Staphylococcus aureus MLS-16 MTCC 2940 assessed as inhibition of bacterial growth incubated for 24 hrs by agar well diffusion method; format: functional; procedure, shortened: as §4
[34] = test system: Candida albicans; assay: Antifungal activity against Candida albicans MTCC 7315 assessed as inhibition of fungal growth incubated for 24 hrs by agar well diffusion method; format: functional; details: MTCC 7315, 24 h; procedure, shortened: as §2
[35] = test system: Pichia kudriavzevii; assay: Antifungal activity against Candida krusei MTCC 3020 assessed as inhibition of fungal growth incubated for 24 hrs by agar well diffusion method; format: functional; details: MTCC 3020, 24 h; procedure, shortened: as §2
[36] = test system: Candida albicans; assay: Induction of ROS generation in Candida albicans MTCC 3017 assessed as accumulation of intracellular ROS level by measuring fluorescence intensity at 5 to 25 ug/ml after 24 hrs by DCFH-DA probe based fluorimetric assay; format: functional, organism-based
Procedure, shortened: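 C. albicans MTCC 3017 biofilms grown 24 h at 37 °C in 96-well plates, then treated 24 h with compound at 0, 5, 10, 15, 20, 25 µg/mL; untreated cells served as control. Cells then loaded with 10 µM DCFH-DA for 24 h in the dark, and fluorescence read at 485 nm excitation and 535 nm emission. Triplicates.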

[37] = test system: Pichia sporocuriosa; assay: Antifungal activity against Issatchenkia hanoiensis MTCC 4755 assessed as inhibition of fungal growth incubated for 24 hrs by agar well diffusion method; format: functional; details: MTCC 4755, 24 h; procedure, shortened: as §2
[38] = test system: Candida albicans; assay: Antifungal activity against Candida albicans MTCC 1637 assessed as inhibition of fungal growth incubated for 24 hrs by agar well diffusion method; format: functional; details: MTCC 1637, 24 h; procedure, shortened: as §2
[39] = test system: Bacillus subtilis; assay: Antibacterial activity against Bacillus subtilis MTCC 121 assessed as inhibition of bacterial growth incubated for 24 hrs by agar well diffusion method; format: functional; procedure, shortened: as §4
[40] = test system: Micrococcus luteus; assay: Antibacterial activity against Micrococcus luteus MTCC 2470 assessed as inhibition of bacterial growth incubated for 24 hrs by agar well diffusion method; format: functional; procedure, shortened: as §4
[41] = test system: Pseudomonas aeruginosa; assay: Antibacterial activity against Pseudomonas aeruginosa MTCC 2453 assessed as inhibition of bacterial growth incubated for 24 hrs by agar well diffusion method; format: functional; procedure, shortened: as §4

- MIC [2]: 3.9 µg/mL (≈ 9.37 µM)
- inhibition (INH) [5]: Dose-dependent effect
- MIC [11]: 3.9 µg/mL (≈ 9.37 µM)
- MIC [14]: inactive
- MIC [15]: inactive
- MIC [18]: 3.9 µg/mL (≈ 9.37 µM)
- MIC [19]: 3.9 µg/mL (≈ 9.37 µM)
- MIC [25]: 3.9 µg/mL (≈ 9.37 µM)
- MIC [28]: 3.9 µg/mL (≈ 9.37 µM)
- MIC [31]: 3.9 µg/mL (≈ 9.37 µM)
- MIC [33]: inactive
- MIC [34]: 3.9 µg/mL (≈ 9.37 µM)
- MIC [35]: 3.9 µg/mL (≈ 9.37 µM)
- MIC [37]: 3.9 µg/mL (≈ 9.37 µM)
- MIC [38]: 3.9 µg/mL (≈ 9.37 µM)
- MIC [39]: inactive
- MIC [40]: inactive
- MIC [41]: inactive
SMILES: Clc1ccc(COC(Cn2ccnc2)c2ccc(Cl)cc2Cl)c(Cl)c1 (stereo unspecified) [MICONAZOLE]
- Ratio [1]: 2
- IC50 [3]: 61.7 µg/mL (≈ 148 µM)
- MFC [4]: 7.8 µg/mL (≈ 18.7 µM)
- MFC [6]: 7.8 µg/mL (≈ 18.7 µM)
- Ratio [7]: 2
- Ratio [8]: 2
- Ratio [9]: 2
- MFC [10]: 7.8 µg/mL (≈ 18.7 µM)
- Ratio [12]: 2
- Ratio [13]: 2
- Ratio [16]: 2
- Ratio [17]: 2
- Ratio [20]: 2
- MIC [21]: inactive
- MFC [22]: 7.8 µg/mL (≈ 18.7 µM)
- MFC [23]: 7.8 µg/mL (≈ 18.7 µM)
- MFC [24]: 7.8 µg/mL (≈ 18.7 µM)
- MFC [26]: 7.8 µg/mL (≈ 18.7 µM)
- MFC [27]: 7.8 µg/mL (≈ 18.7 µM)
- MFC [29]: 7.8 µg/mL (≈ 18.7 µM)
- MFC [30]: 7.8 µg/mL (≈ 18.7 µM)
- Ratio [32]: 2
- Activity [36]: Active
